Experimental data from different studies.
Protocols differ between the studies behind these lines.
Target: Serine/threonine-protein kinase Chk1 (CHEK1, Homo sapiens, UniProt O14757)
Mode: inhibitor

SMILES	observed	method	cells	concentration	inhibition [%]
C=CC(=O)Nc1cc(Nc2nccc(Nc3cc(Cl)c(F)cc3C(C)(C)O)n2)c(OC)cc1N1CC[C@@H](N(C)C)C1	enzyme activity	–	–	1 µM	9
CS(=O)(=O)Nc1cccc(-c2csc(NC(=O)CSc3nc4nccnc4c(=O)n3CCc3ccccc3)n2)c1	enzyme activity	–	–	10 µM	-3
Cc1ncc([N+](=O)[O-])n1C(=NO)c1ccccc1C(F)(F)F	enzyme activity	–	–	10 µM	19.2
CNCc1ccc(-c2cc(-c3nc(-c4ccc(S(=O)(=O)C(C)C)cc4)cnc3N)on2)cc1	enzyme activity	–	–	0.4 µM	15
CNc1cccc2cc(C(=O)Nc3ccc(C(=O)O)cc3)c(=O)[nH]c12	enzyme activity	–	–	10 µM	-1.6
CNC(=O)c1cc(Oc2ccc(NC(=O)Nc3ccc(Cl)c(C(F)(F)F)c3)cc2)ccn1	enzyme activity	–	–	0.3 µM	-5
CN(C)C1CCN(CC#Cc2nn(C3CCCC3)c3nc(NCc4ccccc4)ncc23)C1 (stereo not shown)	enzyme activity	FRET	–	1 µM	-5
CCN1CCN(Cc2ccc(NC(=O)c3ccc(C)c(/C=C/c4cnc5[nH]ccc5c4OC)c3)cc2C(F)(F)F)CC1	target engagement in cells	chemoproteomics	A-375	0.5 µM	-126
COc1cc2ncnc(Nc3ccc(Oc4ccccc4)cc3C)c2cc1OC	enzyme activity	–	–	1 µM	6
CCN1CCN(Cc2ccc(NC(=O)c3ccc(C)c(Oc4ccnc5[nH]ccc45)c3)cc2C(F)(F)F)CC1	target engagement in cells	chemoproteomics	A-375	50 nM	-156
Cc1ccc(Nc2nccc(N(C)c3ccc4c(C)n(C)nc4c3)n2)cc1S(N)(=O)=O	enzyme activity	–	–	0.3 µM	2
CSc1nc(C)c(-c2ccnc(Nc3ccc(N4CCOCC4)cc3)c2)[nH]1	enzyme activity	–	–	10 µM	12.4
COc1cccc2c(NCc3ccccc3)nc(-n3c(N)nc4ccccc43)nc12	target engagement in cells	chemoproteomics	–	20 mM	-4.2
